Results collected from several papers.
Protocols differ between the studies behind these lines.

SMILES	test system	conditions	endpoint	value
CC(C)(Nc1nc(-c2ccccn2)nc2ccccc12)c1ccccn1	female BALB/c mouse, plasma	intravenous, 1 mg/kg, 15 min	concentration	0.963 µg/mL
CC(C)CN(C[C@@H](O)[C@H](Cc1ccccc1)NC(=O)O[C@H]1CO[C@H]2OCC[C@H]21)S(=O)(=O)c1ccc(N)cc1	BALB/c mouse, brain	intravenous, 2.5 mg/kg, 6 h	concentration	1.36 ng/g
CS(=O)(=O)CCC#N	human, plasma	oral, 300 mg, single dose, fasted	MRT	30.5 h
CC(C)(C)c1ccc(O)c(CN(Cc2cc(C(C)(C)C)ccc2O)C2CCC(NC(N)=O)CC2)c1 (stereo not drawn)	male C57BL/6 mouse, brain	intraperitoneal, 25 mg/kg, single dose	half-life	10.1 h
O=c1nc(N2CCN(CC3CCCCC3)CC2)sc2c([N+](=O)[O-])cc(C(F)(F)F)cc12	CD-1 mouse, plasma	intravenous, 10 mg/kg, 4 h	concentration	0.139 µg/mL
O=C(O)C1CCN(c2ncc(-c3ccc4c(c3)OCCCO4)s2)CC1	male Swiss mouse, plasma	oral, 30 mg/kg, 24 h, single dose	concentration	1.57 µg/mL
c1cnc2ccc(Nc3nc(NC4CC4)c4nc[nH]c4n3)cc2c1	human, plasma	oral, 50 mg/m², patients	MRT(0-t)	6.4 h
CC(C)(O)c1ccccc1-c1ccc2[nH]c(/C=C/c3ccc(C(F)(F)F)cc3)nc2c1	male human, plasma	oral, 60 mg, single dose, fasted, healthy volunteers	MRT	91.4 h
CC(C)Oc1cccc(-c2cnc(N3CCC(C(N)=O)CC3)s2)c1	male Swiss mouse, plasma	oral, 30 mg/kg, 8 h, single dose	concentration	0.00849 µg/mL
